Laboratory results: ChEMBL document CHEMBL1158761, “Globosumones A-C, cytotoxic orsellinic acid esters from the Sonoran desert endophytic fungus Chaetomium globosum” (J Nat Prod, 2005)
Activity calls are given as the source filed them. The calls are words filed in the database; no cut-off is given here.

Key:
[1] = Cytotoxicity against human WI38 cells; assay type: cell-based; details: WI-38
Method in brief: (§1)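 Cells were exposed to samples dissolved in DMSO for 72 h in RPMI-1640 medium with 10% fetal bovine serum. Inhibition of proliferation was read by the tetrazolium-based colorimetric MTT viability assay. The panel comprised NCI-H460 lung, MCF-7 breast, SF-268 glioma and MIA Pa Ca-2 pancreatic carcinoma lines, plus normal primary WI-38 fibroblasts.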

NCI-H460 [2] = assay: Cytotoxicity against human NCI-H460 cells by MTT assay; assay type: functional, cell-based; method in brief: as §1
MIA PaCa-2 [3] = assay: Cytotoxicity against human MIAPaCa2 cells; assay type: functional, cell-based; method in brief: as §1
MCF7 [4] = assay: Cytotoxicity against human MCF7 cells by MTT assay; assay type: functional, cell-based; method in brief: as §1
SF-268 [5] = assay: Cytotoxicity against human SF268 cells; assay type: functional, cell-based; method in brief: as §1
[6] = Cytotoxicity against human WI38 cells at 10 ug/mL; assay type: cell-based; details: wi-38
SF-268 [7] = assay: Cytotoxicity against human SF268 cells at 10 ug/mL; assay type: functional, cell-based
MIA PaCa-2 [8] = assay: Cytotoxicity against human MIAPaCa2 cells at 10 ug/mL; assay type: functional, cell-based
NCI-H460 [9] = assay: Cytotoxicity against human NCI-H460 cells at 10 ug/mL by MTT assay; assay type: functional, cell-based
MCF7 [10] = assay: Cytotoxicity against human MCF7 cells at 10 ug/mL by MTT assay; assay type: functional, cell-based

Row | SMILES | IC50 [1] | IC50 (NCI-H460 [2]) | IC50 (MIA PaCa-2 [3]) | IC50 (MCF7 [4]) | IC50 (SF-268 [5]) | Activity [6] | Activity (SF-268 [7]) | Activity (MIA PaCa-2 [8]) | Activity (NCI-H460 [9]) | Activity (MCF7 [10])
1 | COc1cccc2c1C(=O)c1c(O)c3c(c(O)c1C2=O)C[C@@](O)(C(=O)CO)C[C@@H]3O[C@H]1C[C@H](N)[C@H](O)[C@H](C)O1 [DOXORUBICIN] | 0.3 µM | 0.01 µM |  |  |  |  |  |  |  | 
2 | C/C=C/C(=O)COC(=O)c1c(C)cc(O)cc1O [GLOBOSUMONE A] | 13 µM | 6.5 µM | 10.6 µM | 21.3 µM | 8.8 µM |  |  |  |  | 
3 | Cc1cc(O)cc(O)c1C(=O)OCC(=O)C[C@H](C)O [GLOBOSUMONE B] | 14.2 µM | 24.8 µM | 30.2 µM | 21.9 µM | 29.1 µM |  |  |  |  | 
4 | Cc1cc(O)cc(O)c1C(=O)OCC(=O)[C@@H](O)[C@H](C)O [GLOBOSUMONE C] |  |  |  |  |  | Not Active | inactive | inactive | inactive | inactive
5 | Cc1cc(O)cc(O)c1C(=O)O [ORSELLINIC ACID] |  |  |  |  |  | Not Active | inactive | inactive | inactive | inactive
6 | C/C=C/C1OC2=C(C(=O)C[C@H](C)O2)C(=O)[C@@H]1O (some centres not stated) [TRICHODION] |  |  |  |  |  | Not Active | inactive | inactive | inactive | inactive
